Measurements reported in article PMC11903327 (Clinical and Translational Science, 2025).
≈ marks a conversion by molar mass, not a printed value. Like-named read-outs stand apart in the source and are kept apart here.

Key:
[1] = In vitro aqueous solubility in buffer systems across pH 1 to 6.8; assay type: physicochemical; settings: 37 °C, thermodynamic from solid
[2] = healthy Chinese subjects, fruquintinib 4 mg, cited from earlier work
[3] = healthy subjects, cited from earlier work
pKa = assay type: physicochemical
[4] = single oral radiolabeled fruquintinib 5 mg; cited from earlier work
[5] = Phase 1 dose-escalation study, QD dosing; cited from earlier work
[6] = system: colorectal adenocarcinoma‐2 cell; settings: colorectal adenocarcinoma-2 cells; cited from earlier work
[7] = Clinical mass balance study with radiolabelled fruquintinib; assay type: in vivo, human; settings: single 5 mg dose in humans; inferred from metabolic profile
[8] = assay type: in vivo, human
[9] = ref Takeda data on file, cited from earlier work
[10] = Biopharmaceutical classification system; assay type: physicochemical; settings: based on low aqueous solubility and high in vitro permeability
[11] = assay type: in vivo, human; settings: for CL/F: arithmetic mean (SD)
How it was run: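 Healthy nonsmoking adults aged 18–55, BMI 18–29 kg/m2. Randomized fed/fasted crossover: single 5 mg oral dose fasted or 30 min after a high-fat breakfast (~800–1000 kcal, 50% fat), with ≥14-day washout. Period 3: rabeprazole 40 mg QD with breakfast for 6 days, then fasted 1 h before dosing. Plasma sampled pre-dose to 168 h, LC-MS/MS (1.00–750 ng/mL). Noncompartmental PK; mixed-effects geometric LSM ratios, 90% CIs.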

[12] = clinical dose of 5 mg; cited from earlier work

CNC(=O)c1c(C)oc2cc(Oc3ncnc4cc(OC)c(OC)cc34)ccc12 [Fruquintinib]
solubility at 48 h ([1]; pH 1, simulated gastric fluid): 130 µg/mL (≈ 330 µM) | solubility at 48 h ([1]; pH 4.5, aqueous buffer): 0.9 µg/mL (≈ 2.29 µM) | solubility at 48 h ([1]; pH 6.8, aqueous buffer): 0.9 µg/mL (≈ 2.29 µM) | effect of a high-fat meal on the PK of fruquintinib [2]: no clinically significant effect | least squares GMR (90% CI) for AUC0-inf ([2]; high-fat meal vs fasted): 97.2% (94.0%–100.4%) | least squares GMR (90% CI) for Cmax ([2]; high-fat meal vs fasted): 82.9% (76.7%–89.5%) | change in fruquintinib exposure ([3]; coadministration with a CYP3A inducer): decreased | change in fruquintinib AUC or Cmax ([3]; coadministration with a CYP3A inhibitor): no clinically meaningful change | pKa (pKa): 2.78 | dose recovered in feces [4]: 30% | unchanged fruquintinib in feces, of the administered dose [4]: 5.34% | unchanged fruquintinib in urine, of the administered dose [4]: 0.50% | maximum-tolerated dose [5]: 4 mg | apical-to-basolateral apparent permeability [6]: 30 ×10⁻⁶ cm/s | efflux ratio [6]: ~1 | fraction of the dose absorbed [7]: > 85% | relation of AEs to fruquintinib ([8]; all five AEs): not related | severity of AEs ([8]; all five AEs): mild | subjects reporting AEs ([8]; four of 14 subjects, five AEs, all treatment periods): 29% | changes in chemistry, hematology, urinalysis and coagulation laboratory test results ([8]; over time during the study): no clinically significant changes | tolerability ([8]; with or without food or with rabeprazole): well tolerated | time stable in simulated gastric fluids ([9]; simulated gastric fluids): at least 1 h | time stable in simulated intestinal fluids ([9]; simulated intestinal fluids): at least 3 h | biopharmaceutical classification system (BCS) class [10]: class 2 | time after dosing at which peak concentrations were achieved ([11]; fruquintinib 5 mg oral, under fed and fasted conditions): approximately 4 h | effects of food or rabeprazole on fruquintinib PK ([11]; healthy subjects, fruquintinib 5 mg): No clinically relevant effects | Tmax ([11]; human, plasma, oral): 0.5 h | Tmax ([11]; human, plasma, po, 5 mg): 4 h | CL/F ([11]; single oral fruquintinib 5 mg + rabeprazole 40 mg, fasted): 15.6 (4.59) mL/min | CL/F ([11]; single oral fruquintinib 5 mg, fasted (reference)): 17.1 (5.22) mL/min | CL/F ([11]; single oral fruquintinib 5 mg, fed (high-fat meal)): 16.3 (4.32) mL/min | Tmax ([11]; single oral fruquintinib 5 mg, fed (high-fat meal), median (minimum–maximum)): 4.00 (2.00–6.00) h

CNC(=O)c1ccccc1Sc1ccc2c(/C=C/c3ccccn3)n[nH]c2c1 [axitinib]
DDI (based on AUC) when combined with rabeprazole [12]: no clinically meaningful DDI | food effect [12]: no clinically meaningful food effect
